The species entered for assay [1] is Rattus norvegicus. The assay can be described thus: Effect in the anti ovulatory assay (AOA) in rats expressed as no. of rats ovulating/No of rats treated at 10 mg; 2/6. It counts as functional.
For assay [2], the species on record is Rattus norvegicus. The assay can be described thus: Effect in the anti ovulatory assay (AOA) in rats expressed as no. of rats ovulating/No of rats treated at 25 mg; 0/3. The class given is functional.
For assay [3], the species on record is Rattus norvegicus. As to the kind of experiment: Effect in the anti ovulatory assay (AOA) in rats expressed as no. of rats ovulating/No of rats treated at 2.0 mg; 1/10. The class given is functional.
The target of assay [4] is T1, Gonadotropin-releasing hormone receptor (Rattus norvegicus) (UniProt P30969).
T1 sequence (whole entry): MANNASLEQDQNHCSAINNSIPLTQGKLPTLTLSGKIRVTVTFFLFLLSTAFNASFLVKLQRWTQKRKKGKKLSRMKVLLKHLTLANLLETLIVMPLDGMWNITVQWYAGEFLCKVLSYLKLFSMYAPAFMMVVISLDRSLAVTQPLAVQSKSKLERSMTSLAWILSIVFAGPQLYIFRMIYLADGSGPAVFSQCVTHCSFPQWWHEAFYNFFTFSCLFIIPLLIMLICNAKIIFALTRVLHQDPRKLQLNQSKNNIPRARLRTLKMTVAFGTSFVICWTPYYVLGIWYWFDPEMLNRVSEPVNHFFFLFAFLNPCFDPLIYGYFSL
As to the kind of experiment: Duration of action, measured using castrated male rat assay to inhibit luteinizing hormone release.; fully active at 24 hr but not at 48 hr. It counts as functional.

For assay [5], the target named is T1, Gonadotropin-releasing hormone receptor (Rattus norvegicus). As to the kind of experiment: In vitro potency to inhibit GnRH-mediated LH secretion by cultured pituitary cells relative to [Ac-delta-Pro1,DFpa2,DTrp36]GnRH. The class given is functional, cell-based. The note with it: Pituitary gland cell. The method in brief: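 Dispersed rat pituitary cells in culture; antagonist inhibition of GnRH-stimulated LH secretion. Potency expressed relative to standard antagonist [Ac-Δ3Pro1,D4FPhe2,DTrp3,6]GnRH taken as 1.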

The species entered for assay [6] is Rattus norvegicus. As to the kind of experiment: Effect in the anti ovulatory assay (AOA) in rats expressed as no. of rats ovulating/No of rats treated at 2.5 mg; 4/8. The class given is functional.
For assay [7], the species on record is Rattus norvegicus. The assay can be described thus: Effect in the anti ovulatory assay (AOA) in rats expressed as no. of rats ovulating/No of rats treated at 1.0 mg; 2/2. It counts as functional.
The species entered for assay [8] is Rattus norvegicus. As to the kind of experiment: Effect in the anti ovulatory assay (AOA) in rats expressed as no. of rats ovulating/No of rats treated at 1.0 mg; 7/14. The class given is functional.
Assay [9] concerns the target T1, Gonadotropin-releasing hormone receptor (Rattus norvegicus). The assay can be described thus: Effect in the anti ovulatory assay (AOA) in rats expressed as no. of rats ovulating/No of rats treated at 2.5 mg; 0/8. The class given is functional.
Assay [10] has the same target. As to the kind of experiment: Duration of action measured using castrated male rat assay to inhibit luteinizing hormone release.; fully active at 72 hr. It counts as functional.
For assay [11], the species on record is Rattus norvegicus. As to the kind of experiment: Effect in the anti ovulatory assay (AOA) in rats expressed as no. of rats ovulating/No of rats treated at 1.0 mg; 9/18. The class given is functional.
The species entered for assay [12] is Rattus norvegicus. As to the kind of experiment: Effect in the anti ovulatory assay (AOA) in rats expressed as no. of rats ovulating/No of rats treated at 2.5 mg; 0/6. It counts as functional.
The species named for assay [13] is Rattus norvegicus. The assay can be described thus: Effect in the anti ovulatory assay (AOA) in rats expressed as no. of rats ovulating/No of rats treated at 1.0 mg; 0/7. It counts as functional.
Assay [14] is filed under the species Rattus norvegicus. The assay can be described thus: Effect in the anti ovulatory assay (AOA) in rats expressed as no. of rats ovulating/No of rats treated at 1.0 mg; 8/8. The class given is functional.
For assay [15], the species on record is Rattus norvegicus. The assay can be described thus: Duration of action measured using castrated male rat assay to inhibit luteinizing hormone release.; fully active at 48 hr but not at 72 hr. The class given is functional.
For assay [16], the species on record is Rattus norvegicus. The assay can be described thus: Effect in the anti ovulatory assay (AOA) in rats expressed as no. of rats ovulating/No of rats treated at 2.5 mg; 3/7. It counts as functional.
The species named for assay [17] is Rattus norvegicus. The assay can be described thus: Effect in the anti ovulatory assay (AOA) in rats expressed as no. of rats ovulating/No of rats treated at 50 mg; 4/7. The class given is functional.
For assay [18], the species on record is Rattus norvegicus. The assay can be described thus: Effect in the anti ovulatory assay (AOA) in rats expressed as no. of rats ovulating/No of rats treated at 1.0 mg; 1/10. The class given is functional.

Data on ten compounds can be found in ChEMBL document CHEMBL1128434, “Gonadotropin-releasing hormone antagonists: novel members of the azaline B family” (1995).

For `CC(=O)Nc1ccc(C[C@H](NC(=O)[C@H](CO)NC(=O)[C@@H](Cc2cccnc2)NC(=O)[C@@H](Cc2ccc(Cl)cc2)NC(=O)[C@H](Cc2ccc3ccccc3c2)NC(C)=O)C(=O)N[C@H](Cc2ccc(NC(C)=O)cc2)C(=O)N[C@@H](CC(C)C)C(=O)N[C@@H](CCCCNC(C)C)C(=O)N2CCC[C@H]2C(=O)N[C@H](C)N)cc1`, the “No. of rats ovulated” value in the assay listed under Rattus norvegicus [1] is reported as 2; in the assay listed under Rattus norvegicus [2], 0.

Regarding `CC(=O)N[C@H](Cc1ccc2ccccc2c1)C(=O)N[C@H](Cc1ccc(Cl)cc1)C(=O)N[C@H](Cc1cccnc1)C(=O)N[C@@H](CO)C(=O)N[C@@H](CCCCNc1n[nH]c(N)n1)C(=O)N[C@H](CCCCNc1n[nH]c(N)n1)C(=O)N[C@@H](CC(C)C)C(=O)N[C@@H](CCCCNC(C)C)C(=O)N1CCC[C@H]1C(=O)N[C@H](C)N`, the “No. of rats ovulated” value in the assay listed under Rattus norvegicus [3] amounted to 1. This compound also showed a Duration of action in assay [4] of 24 h. Further, in assay [5], the Relative potency worked out at 0.23.

Regarding `CC(=O)N[C@H](Cc1ccc2ccccc2c1)C(=O)N[C@H](Cc1ccc(Cl)cc1)C(=O)N[C@H](Cc1cccnc1)C(=O)N[C@@H](CO)C(=O)N[C@@H](Cc1ccc(NC(=O)C2CCC(=O)N2)cc1)C(=O)N[C@H](Cc1ccc(NC(=O)C2CCC(=O)N2)cc1)C(=O)N[C@@H](CC(C)C)C(=O)N[C@@H](CCCCNC(C)C)C(=O)N1CCC[C@H]1C(=O)N[C@H](C)N` (some centres not stated), the “No. of rats ovulated” value came out at 4 in the assay filed under Rattus norvegicus [6] and 2 in the assay listed under Rattus norvegicus [7].

On to `CC(=O)Nc1ccc(C[C@@H](NC(=O)[C@H](Cc2ccc(Nc3n[nH]c(N)n3)cc2)NC(=O)[C@H](CO)NC(=O)[C@@H](Cc2cccnc2)NC(=O)[C@@H](Cc2ccc(Cl)cc2)NC(=O)[C@@H](Cc2ccc3ccccc3c2)NC(C)=O)C(=O)N[C@@H](CC(C)C)C(=O)N[C@@H](CCCCNC(C)C)C(=O)N2CCC[C@H]2C(=O)N[C@H](C)N)cc1`, for which the “No. of rats ovulated” value was determined as 7 in the assay filed under Rattus norvegicus [8] and 0 in [9]. This compound showed a Relative potency in assay [5] of 0.82. Besides, the Duration of action in assay [10] stood at 72 h.

On to `CC(=O)N[C@H](Cc1ccc2ccccc2c1)C(=O)N[C@H](Cc1ccc(Cl)cc1)C(=O)N[C@H](Cc1cccnc1)C(=O)N[C@@H](CO)C(=O)N[C@@H](Cc1ccc(NC(=O)CCNc2n[nH]c(N)n2)cc1)C(=O)N[C@H](Cc1ccc(NC(=O)CCNc2n[nH]c(N)n2)cc1)C(=O)N[C@@H](CC(C)C)C(=O)N[C@@H](CCCCNC(C)C)C(=O)N1CCC[C@H]1C(=O)N[C@H](C)N`, for which the “No. of rats ovulated” value in the assay filed under Rattus norvegicus [11] is recorded as 9; in the assay listed under Rattus norvegicus [12] it was 0. Moreover, the Relative potency in [5] worked out at 0.52. Moreover, the Duration of action in [10] was 72 h.

Consider `CC(=O)N[C@H](Cc1ccc2ccccc2c1)C(=O)N[C@H](Cc1ccc(Cl)cc1)C(=O)N[C@H](Cc1cccnc1)C(=O)N[C@@H](CO)C(=O)N[C@@H](Cc1ccc(Nc2n[nH]c(N)n2)cc1)C(=O)N[C@H](Cc1ccc(Nc2n[nH]c(N)n2)cc1)C(=O)N[C@@H](CC(C)C)C(=O)N[C@@H](CCCCNC(C)C)C(=O)N1CCC[C@H]1C(=O)N[C@H](C)N`, for which the “No. of rats ovulated” value in the assay listed under Rattus norvegicus [13] came to 0. The compound further gave a Relative potency in [5] of 1.3. In assay [10], this compound returned a Duration of action of 72 h.

Turning to `CC(=O)Nc1ccc(C[C@H](NC(=O)[C@H](CO)NC(=O)[C@@H](Cc2cccnc2)NC(=O)[C@@H](Cc2ccc(Cl)cc2)NC(=O)[C@@H](Cc2ccc3ccccc3c2)NC(C)=O)C(=O)N[C@H](Cc2ccc(NC(C)=O)cc2)C(=O)N[C@@H](CC(C)C)C(=O)N[C@@H](CCCCNC(C)C)C(=O)N2CCC[C@H]2C(=O)N[C@@H](C)N)cc1`, the figures for the “No. of rats ovulated” value (in the assay listed under Rattus norvegicus [14]; in [9]) were 8 and 0, respectively. The Duration of action in the assay listed under Rattus norvegicus [15] is 48 h.

`CC(=O)N[C@H](Cc1ccc2ccccc2c1)C(=O)N[C@H](Cc1ccc(Cl)cc1)C(=O)N[C@H](Cc1cccnc1)C(=O)N[C@@H](CO)C(=O)N[C@@H](Cc1ccc(Nc2n[nH]c(N)n2)cc1)C(=O)N[C@H](Cc1ccc(Nc2n[nH]c(N)n2)cc1)C(=O)N[C@@H](CC(C)C)C(=O)N[C@@H](Cc1ccc(CNC(C)C)cc1)C(=O)N1CCC[C@H]1C(=O)N[C@H](C)N` gave a Relative potency in [5] of 1.1. Besides, the “No. of rats ovulated” value in the assay listed under Rattus norvegicus [16] worked out at 3.

Take `CC(=O)N[C@H](Cc1ccc2ccccc2c1)C(=O)N[C@H](Cc1ccc(Cl)cc1)C(=O)N[C@H](Cc1cccnc1)C(=O)N[C@@H](CO)C(=O)N[C@@H](Cc1ccc(Nc2n[nH]c(N)n2)cc1)C(=O)N[C@H](Cc1ccc(Nc2n[nH]c(N)n2)cc1)C(=O)N[C@@H](CC(C)C)C(=O)N[C@@H](Cc1ccc(NC(C)C)cc1)C(=O)N1CCC[C@H]1C(=O)N[C@H](C)N`: the “No. of rats ovulated” value in the assay listed under Rattus norvegicus [17] came out at 4.

As for `CCC(=O)Nc1ccc(C[C@H](NC(=O)[C@H](CO)NC(=O)[C@@H](Cc2cccnc2)NC(=O)[C@@H](Cc2ccc(Cl)cc2)NC(=O)[C@@H](Cc2ccc3ccccc3c2)NC(C)=O)C(=O)N[C@H](Cc2ccc(NC(=O)CC)cc2)C(=O)N[C@@H](CC(C)C)C(=O)N[C@@H](CCCCNC(C)C)C(=O)N2CCC[C@H]2C(=O)N[C@H](C)N)cc1`, the No. of rats ovulated in the assay filed under Rattus norvegicus [18] came to 4; in assay [9] it was 0. In assay [10], this compound showed a Duration of action of 72 h.
